Test results reported in ChEMBL document CHEMBL1121884, “Piperazinylquinoxalines with central serotoninmimetic activity” (1981).
Activity calls are given as the source filed them. The calls are words filed in the database; no cut-off is given here.

How the values were obtained:
[1] = target: T1, Serotonin (5-HT) receptor (Rattus norvegicus) (UniProt P35563+P35365+P32305+P31388+Q9JJ16+P28564+P30994+Q62758+P08909+P14842+P30940+P35364+P19327+P28565); assay: (§1) Ability to elicit head twitches in rats (a serotonin mimetic response); assay type: functional; design: concentration or dose not given beside the values
Outline: (§2)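 Female Sprague-Dawley rats (150-250 g), compound given ip in 1% methylcellulose vehicle, dose as base weight; quantal scoring of rats showing at least one head twitch during a 2-min observation beginning 30 min after dosing; usually six rats per dose level; vehicle controls run.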

[2] = target: Sodium-dependent serotonin transporter (Rattus norvegicus) (UniProt P31652); assay: (§3) Serotonin neuronal reuptake blocking activity was determined by the antagonism of the head twitch response induced by treatment of rats; assay type: functional; design: concentration or dose not given beside the values
Sodium-dependent serotonin transporter (Rattus norvegicus), sequence (P31652 whole entry): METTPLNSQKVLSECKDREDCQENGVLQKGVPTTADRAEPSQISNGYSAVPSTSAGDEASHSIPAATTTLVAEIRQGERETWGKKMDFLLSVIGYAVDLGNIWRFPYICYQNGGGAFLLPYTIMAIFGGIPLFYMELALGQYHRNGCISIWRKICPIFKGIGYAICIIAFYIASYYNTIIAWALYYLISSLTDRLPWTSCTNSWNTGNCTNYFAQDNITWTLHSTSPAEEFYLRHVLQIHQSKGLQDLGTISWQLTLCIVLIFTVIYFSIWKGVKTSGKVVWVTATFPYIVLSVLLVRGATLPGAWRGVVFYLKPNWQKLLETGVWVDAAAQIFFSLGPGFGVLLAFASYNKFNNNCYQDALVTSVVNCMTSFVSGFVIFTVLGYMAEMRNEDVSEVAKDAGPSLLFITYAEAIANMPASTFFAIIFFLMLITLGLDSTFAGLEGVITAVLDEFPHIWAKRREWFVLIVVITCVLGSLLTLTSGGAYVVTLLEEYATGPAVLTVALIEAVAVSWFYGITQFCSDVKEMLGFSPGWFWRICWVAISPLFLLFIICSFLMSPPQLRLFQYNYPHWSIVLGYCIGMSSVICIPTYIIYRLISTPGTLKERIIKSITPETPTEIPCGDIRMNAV
Outline: (§4)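 Female Sprague-Dawley rats (150-250 g) dosed ip with compound (1% methylcellulose vehicle, dose as base weight), then p-chloromethamphetamine 6.0 mg/kg ip 1 h later; head twitches observed 30 min after PCMA; scored as rats not twitching; usually six rats per dose; ED50 = dose antagonizing PCMA head twitch in 50% of animals, with 95% confidence limits.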

[3] = target: Sodium-dependent serotonin transporter (Rattus norvegicus) (UniProt P31652); assay: Serotonin neuronal reuptake blocking activity was determined by the antagonism of the head twitch response induced in rats; assay type: functional; design: concentration or dose not given beside the values; outline: as §4
[4] = target: T1, Serotonin (5-HT) receptor (Rattus norvegicus); assay: as §1; assay type: functional; design: concentration or dose not given beside the values; outline: as §2; remark: listed apart in the source
[5] = target: T1, Serotonin (5-HT) receptor (Rattus norvegicus); assay: as §1; assay type: functional; design: concentration or dose not given beside the values; outline: as §2; remark: listed apart in the source
[6] = target: Sodium-dependent serotonin transporter (Rattus norvegicus) (UniProt P31652); assay: as §3; assay type: functional; design: concentration or dose not given beside the values; outline: as §4; remark: listed apart in the source
Rattus norvegicus [7] = assay: Ability to elicit head twitches in rats a response characteristic of a serotonin mimetic action in the central nervous system was measured after 3 mg/kg of ip administration; assay type: functional; conditions: route intraperitoneal; outline: as §2
Rattus norvegicus [8] = assay: Ability to elicit head twitches in rats a response characteristic of a serotonin mimetic action in the central nervous system after 9 mg/kg of ip administration; assay type: functional; conditions: route intraperitoneal; outline: as §2
Rattus norvegicus [9] = assay: Serotonin neuronal reuptake blocking activity was determined by the antagonism of the head twitch response induced in rats with p-chloromethamphetamine (PCMA) after 9 mg/kg of ip administration; assay type: functional; conditions: route intraperitoneal; outline: as §4
Rattus norvegicus [10] = assay: Serotonin neuronal reuptake blocking activity was determined by the antagonism of the head twitch response induced by treatment of rats with p-chloromethamphetamine (PCMA) after 1 mg/kg of ip administration; assay type: functional; conditions: route intraperitoneal; outline: as §4
Rattus norvegicus [11] = assay: Serotonin neuronal reuptake blocking activity was determined by the antagonism of the head twitch response induced by treatment of rats with p-chloromethamphetamine (PCMA) after 3 mg/kg of ip administration; assay type: functional; conditions: route intraperitoneal; outline: as §4
Rattus norvegicus [12] = assay: Ability to elicit head twitches in rats a response characteristic of a serotonin mimetic action in the central nervous system was measured after 1 mg/kg of ip administration; assay type: functional; conditions: route intraperitoneal; outline: as §2
Rattus norvegicus [13] = assay: Serotonin neuronal reuptake blocking activity was determined by the antagonism of the head twitch response induced in rats with p-chloromethamphetamine (PCMA) after 40 mg/kg of ip administration; Animals succumbed; assay type: functional, organism-based; design: dose 40 mg/kg; outline: as §4
Rattus norvegicus [14] = assay: Ability to elicit head twitches in rats a response characteristic of a serotonin mimetic action in the central nervous system after 40 mg/kg of ip administration; Animals succumbed; assay type: functional, organism-based; design: dose 40 mg/kg; outline: as §2
Rattus norvegicus [15] = assay: Serotonin neuronal reuptake blocking activity was determined by the antagonism of the head twitch response induced in rats with p-chloromethamphetamine (PCMA) after 6 mg/kg of ip administration; assay type: functional; conditions: route intraperitoneal; outline: as §4
Rattus norvegicus [16] = assay: Serotonin neuronal reuptake blocking activity was determined by the antagonism of the head twitch response induced by treatment of rats with p-chloromethamphetamine (PCMA) after 2 mg/kg of ip administration; assay type: functional; conditions: route intraperitoneal; outline: as §4
Rattus norvegicus [17] = assay: Ability to elicit head twitches in rats a response characteristic of a serotonin mimetic action in the central nervous system was measured after 2 mg/kg of ip administration; assay type: functional; conditions: route intraperitoneal; outline: as §2
Rattus norvegicus [18] = assay: Ability to elicit head twitches in rats a response characteristic of a serotonin mimetic action in the central nervous system after 6 mg/kg of ip administration; assay type: functional; conditions: route intraperitoneal; outline: as §2
Rattus norvegicus [19] = assay: Serotonin neuronal reuptake blocking activity was determined by the antagonism of the head twitch response induced by treatment of rats with p-chloromethamphetamine (PCMA) after 0.67 mg/kg of ip administration; assay type: functional; conditions: route intraperitoneal; outline: as §4
Rattus norvegicus [20] = assay: Ability to elicit head twitches in rats a response characteristic of a serotonin mimetic action in the central nervous system was measured after 0.67 mg/kg of ip administration; assay type: functional; conditions: route intraperitoneal; outline: as §2
Rattus norvegicus [21] = assay: Ability to elicit head twitches in rats a response characteristic of a serotonin mimetic action in the central nervous system was measured after 1.0 mg/kg of ip administration; assay type: functional; conditions: route intraperitoneal; outline: as §2
Rattus norvegicus [22] = assay: Serotonin neuronal reuptake blocking activity was determined by the antagonism of the head twitch response induced by treatment of rats with p-chloromethamphetamine (PCMA) after 3 mg/kg of ip administration; 13/36; assay type: functional; conditions: route intraperitoneal; outline: as §4
Rattus norvegicus [23] = assay: Serotonin neuronal reuptake blocking activity was determined by the antagonism of the head twitch response induced by treatment of rats with p-chloromethamphetamine (PCMA) after 1.0 mg/kg of ip administration; 5/36; assay type: functional; conditions: route intraperitoneal; outline: as §4
Rattus norvegicus [24] = assay: Ability to elicit head twitches in rats a response characteristic of a serotonin mimetic action in the central nervous system was measured after 3 mg/kg of ip administration; 11/36; assay type: functional; conditions: route intraperitoneal; outline: as §2
Rattus norvegicus [25] = assay: Serotonin neuronal reuptake blocking activity was determined by the antagonism of the head twitch response induced in rats with p-chloromethamphetamine (PCMA) after 9 mg/kg of ip administration; 24/36; assay type: functional; conditions: route intraperitoneal; outline: as §4
Rattus norvegicus [26] = assay: Ability to elicit head twitches in rats a response characteristic of a serotonin mimetic action in the central nervous system was measured after 1 mg/kg of ip administration; 5/36; assay type: functional; conditions: route intraperitoneal; outline: as §2
Rattus norvegicus [27] = organism: Rattus norvegicus; assay: ED50 value expresses the inhibition of serotonin reuptake in rat.; assay type: functional; outline: as §4
Rattus norvegicus [28] = assay: Ability to elicit head twitches in rats a response characteristic of a serotonin mimetic action in the central nervous system after 20 mg/kg of ip administration; assay type: functional; conditions: route intraperitoneal; outline: as §2
Rattus norvegicus [29] = assay: Ability to elicit head twitches in rats a response characteristic of a serotonin mimetic action in the central nervous system was measured after 1.2 mg/kg of ip administration; assay type: functional; conditions: route intraperitoneal; outline: as §2
Rattus norvegicus [30] = assay: Ability to elicit head twitches in rats a response characteristic of a serotonin mimetic action in the central nervous system was measured after 5 mg/kg of ip administration; assay type: functional; conditions: route intraperitoneal; outline: as §2
Rattus norvegicus [31] = assay: Ability to elicit head twitches in rats a response characteristic of a serotonin mimetic action in the central nervous system after 6.0 mg/kg of ip administration; assay type: functional; conditions: route intraperitoneal; outline: as §2
Rattus norvegicus [32] = assay: Ability to elicit head twitches in rats a response characteristic of a serotonin mimetic action in the central nervous system was measured after 2.0 mg/kg of ip administration; assay type: functional; conditions: route intraperitoneal; outline: as §2
Rattus norvegicus [33] = assay: Serotonin neuronal reuptake blocking activity was determined by the antagonism of the head twitch response induced in rats with p-chloromethamphetamine (PCMA) after 6.0 mg/kg of ip administration; assay type: functional; conditions: route intraperitoneal; outline: as §4

SMILES	Activity [1]	PCMA antagonism [2]	PCMA antagonism [3]	Activity [4]	Activity [5]	PCMA antagonism [6]	also measured
CN1CCN(c2nc3ccc(S(N)(=O)=O)cc3nc2Cl)CC1	3	2	2	4	1	2	
Cc1cccc2nc(N3CCNCC3)cnc12.Cl							Activity (Rattus norvegicus [7]): 4; Activity (Rattus norvegicus [8]): 5; PCMA antagonism (Rattus norvegicus [9]): 1; PCMA antagonism (Rattus norvegicus [10]): 0; PCMA antagonism (Rattus norvegicus [11]): 1; Activity (Rattus norvegicus [12]): 0
Fc1cccc2ncc(N3CCNCC3)nc12	1	1			6	0	PCMA antagonism (Rattus norvegicus [13]): Active; Activity (Rattus norvegicus [14]): Active
Oc1ccc2nc(N3CCNCC3)cnc2c1	0	0	2	1	0		
CS(=O)(=O)c1ccc2nc(N3CCNCC3)cnc2c1							PCMA antagonism (Rattus norvegicus [15]): 0; PCMA antagonism (Rattus norvegicus [16]): 0; Activity (Rattus norvegicus [17]): 1; Activity (Rattus norvegicus [18]): 2; PCMA antagonism (Rattus norvegicus [19]): 2; Activity (Rattus norvegicus [20]): 0
CN1CCN(c2cnc3cc(Cl)ccc3n2)CC1.Cl							Activity (Rattus norvegicus [7]): 1; Activity (Rattus norvegicus [8]): 1; PCMA antagonism (Rattus norvegicus [9]): 4; PCMA antagonism (Rattus norvegicus [10]): 2; Activity (Rattus norvegicus [21]): 0; PCMA antagonism (Rattus norvegicus [11]): 2
N#Cc1ccc2nc(N3CCNCC3)cnc2c1							PCMA antagonism (Rattus norvegicus [22]): 13; PCMA antagonism (Rattus norvegicus [23]): 5; Activity (Rattus norvegicus [24]): 11; PCMA antagonism (Rattus norvegicus [25]): 24; Activity (Rattus norvegicus [26]): 5
CN(C)CCCN1c2ccccc2CCc2ccc(Cl)cc21 [CLOMIPRAMINE]							ED50 (Rattus norvegicus [27]): 2 mg/kg
Nc1nc2ccccc2nc1N1CCNCC1	2	1	0	6	3	1	
Cl.Clc1ccc2nc(N3CCNCC3)cnc2c1	1	6	6	2	0	4	ED50 (Rattus norvegicus [27]; Rattus norvegicus): 0.5 mg/kg
Fc1ccc2nc(N3CCNCC3)cnc2c1		2	4			2	Activity (Rattus norvegicus [17]): 4; Activity (Rattus norvegicus [18]): 5; Activity (Rattus norvegicus [20]): 4
Clc1ccc2nc(N3CCNCC3)c(Sc3ccccc3)nc2c1	1	2	1	0	1	1	
Cl.Clc1nc2ccccc2nc1N1CCNCC1							Activity (Rattus norvegicus [28]): 1; Activity (Rattus norvegicus [29]): 2; Activity (Rattus norvegicus [30]): 3
Cl.ON1CCN(c2cnc3ccccc3n2)CC1							Activity (Rattus norvegicus [7]): 2; Activity (Rattus norvegicus [8]): 4; Activity (Rattus norvegicus [12]): 2
c1ccc2nc(N3CCNCC3)cnc2c1	9	2			12	2	PCMA antagonism (Rattus norvegicus [13]): Active; Activity (Rattus norvegicus [14]): Active
Cl.O=[N+]([O-])c1ccc2ncc(N3CCNCC3)nc2c1							PCMA antagonism (Rattus norvegicus [16]): 5; Activity (Rattus norvegicus [31]): 0; Activity (Rattus norvegicus [32]): 0; PCMA antagonism (Rattus norvegicus [33]): 4; PCMA antagonism (Rattus norvegicus [19]): 2; Activity (Rattus norvegicus [20]): 1
CN1CCN(c2nc3ccccc3nc2O)CC1	0	0	0	6	0	1	
